Activity data for 28 compounds are collected here from ChEMBL document CHEMBL4819088, “Synthesis and in vivo screening of isosteviol derivatives as new cardioprotective agents” (2021).

The species entered for experiment [1] is Danio rerio. Briefly: Prevention of doxorubicin-induced Zebrafish mortality assessed as survival rate at 40 uM incubated for 48 hrs by inverted fluorescence microscopy (reference value: 52%). It is filed as functional.
For experiment [2], the species on record is Danio rerio. Briefly: Prevention of doxorubicin-induced Zebrafish mortality assessed as increase in survival rate incubated for 48 hrs by inverted fluorescence microscopy. It is filed as functional, organism-based. To be noted: dose 5-40 µM. An outline of the steps:
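Wild-type embryos, 24 hpf, 20 per well in 1 mL egg water, exposed to DOX (100 μM) with or without test compound (5, 15, 40 μM) for 48 h. Survival scored at 96 hpf by inverted fluorescence microscopy; no motion on touch, or loss of atrial and ventricular contractility, counted as dead. Mean ± S.D., n = 4.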

The species named for experiment [3] is Danio rerio. Put plainly: Prevention of doxorubicin-induced Zebrafish mortality assessed as survival rate at 5 uM incubated for 48 hrs by inverted fluorescence microscopy (reference value: 52%). It is filed as functional.
Experiment [4] has as its system Danio rerio. Briefly: Cardioprotective activity in (cmlc2:GFP) transgenic Zebrafish assessed as reduction in doxorubicin-induced cardiac edema measured after 48 hrs. It is filed as functional, organism-based.
The species named for experiment [5] is Danio rerio. Put plainly: Cardioprotective activity in (cmlc2:GFP) transgenic Zebrafish assessed as reduction in doxorubicin-induced cardiac impairment measured after 48 hrs. It is filed as functional, organism-based. An outline of the steps: (§1)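 Tg(cmlc2:GFP) embryos, 24 hpf, 20 per well, exposed to DOX (80 μM) with or without test compound at its optimum concentration for 48 h. At 72 hpf, heart rate, fractional shortening, stroke volume and cardiac output were derived from fluorescence imaging of atrium and ventricle. Mean ± S.D., n = 4.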

Experiment [6] is filed under the species Danio rerio. Put plainly: Prevention of doxorubicin-induced Zebrafish mortality assessed as survival rate at 15 uM incubated for 48 hrs by inverted fluorescence microscopy (reference value: 52%). It is filed as functional.
The species named for experiment [7] is Danio rerio. Put plainly: Cardioprotective activity in (cmlc2:GFP) transgenic Zebrafish assessed as prevention of doxorubicin-induced heart shape change measured after 48 hrs. It is filed as functional, organism-based.
Experiment [8] is filed under the species Danio rerio. Briefly: Cardioprotective activity against doxorubicin-induced (cmlc2:GFP) transgenic Zebrafish assessed as protection of heart measured after 48 hrs. It is filed as functional, organism-based. To be noted: dose 20-60 µM. The procedure, abridged:
as §1

The species entered for experiment [9] is Danio rerio. Put plainly: Cardioprotective activity against doxorubicin-induced (cmlc2:GFP) transgenic Zebrafish assessed as protection of heart function loss measured after 48 hrs. It is filed as functional, organism-based. To be noted: dose 20-60 µM. An outline of the steps: as §1

Active and inactive are the calls of the source. The rule behind the calls is not given here.

On to `COC(=O)[C@]1(C)CCC[C@@]2(C)[C@@H]3CC[C@@]4(C)C[C@]3(CC[C@@H]21)CC4=O`, for which, in the experiment listed under Danio rerio [1], the Activity is on record as 60%.

Turning to `COc1ccc(C(=O)OC[C@@H]2C(=O)[C@@]3(C)CC[C@H]4[C@]5(C)CCC[C@@](C)(C(=O)O)[C@H]5CC[C@@]24C3)c(OC)c1OC`, the Activity entry in the experiment filed under Danio rerio [2] was “Dose-Dependent Effect”; in the experiment filed under Danio rerio [3], 77%; in the experiment on Danio rerio [4] it was “Dose-Dependent Effect”; in the experiment filed under Danio rerio [5], “Dose-Dependent Effect”; in the experiment filed under Danio rerio [6], 77%; in the experiment filed under Danio rerio [1], 77%. Besides, the Activity entry in the experiment filed under Danio rerio [7], in the experiment listed under Danio rerio [8] and in the experiment filed under Danio rerio [9] was “Dose-Dependent Effect” each time.

Take `COc1ccc(C(=O)OC[C@@H]2[C@@H](O)[C@@]3(C)CC[C@H]4[C@]5(C)CCC[C@@](C)(C(=O)O)[C@H]5CC[C@@]24C3)cc1OC`: the Activity in the experiment filed under Danio rerio [1] is listed as >70%.

Take `CC(=O)OC[C@@H]1C(=O)[C@@]2(C)CC[C@H]3[C@]4(C)CCC[C@@](C)(C(=O)O)[C@H]4CC[C@@]13C2`: in the experiment listed under Danio rerio [1], the result was inactive.

`C[C@]12CC[C@H]3[C@]4(C)CCC[C@@](C)(N)[C@H]4CC[C@@]3(C1)[C@H](COC(=O)c1cccnc1)[C@H]2O`: the result in the experiment listed under Danio rerio [1] was Active.

For `COc1ccc(C(=O)OC[C@@H]2[C@@H](O)[C@@]3(C)CC[C@H]4[C@]5(C)CCC[C@@](C)(C(=O)O)[C@H]5CC[C@@]24C3)cc1`, the Activity in the experiment listed under Danio rerio [1] is listed as >70%.

Take `COc1ccc(C(=O)OC[C@@H]2[C@@H](O)[C@@]3(C)CC[C@H]4[C@]5(C)CCC[C@@](C)(N)[C@H]5CC[C@@]24C3)c(OC)c1OC`: the result in the experiment filed under Danio rerio [1] was Active.

Consider `COc1ccc(C(=O)OC[C@@H]2[C@@H](O)[C@@]3(C)CC[C@H]4[C@]5(C)CCC[C@@](C)(N)[C@H]5CC[C@@]24C3)cc1`, for which, in the experiment filed under Danio rerio [1], the result was Active.

As to `C[C@]12CC[C@H]3[C@]4(C)CCC[C@@](C)(C(=O)O)[C@H]4CC[C@@]3(C1)[C@H](COC(=O)C1CCCCC1)[C@H]2O`, the outcome in the experiment listed under Danio rerio [1] was inactive.

`C[C@@H]1CC(=O)NN=C1c1ccc(NN=C(C#N)C#N)cc1` [LEVOSIMENDAN]: the Activity result in the experiment filed under Danio rerio [2] is “Dose-Dependent Effect”; in the experiment listed under Danio rerio [3] it was 58%; in the experiment listed under Danio rerio [6], 69%; in the experiment filed under Danio rerio [1], 74%.

Take `C[C@@]12CC[C@@H]3[C@@](CC[C@H]4[C@@]3(C)CCC[C@@]4(C)C(=O)O)(CC1=O)C2` [ISOSTEVIOL]: the Activity in the experiment listed under Danio rerio [3] was 57%; in the experiment with Danio rerio [4], “Dose-Dependent Effect”; in the experiment filed under Danio rerio [5] it was “Dose-Dependent Effect”; in the experiment filed under Danio rerio [7], “Dose-Dependent Effect”; in the experiment filed under Danio rerio [8], “Dose-Dependent Effect”; in the experiment listed under Danio rerio [9], “Dose-Dependent Effect”. In addition, the result in the experiment listed under Danio rerio [6] and in the experiment listed under Danio rerio [1] was inactive.

Regarding `COc1ccc(CC(=O)OC[C@@H]2[C@@H](O)[C@@]3(C)CC[C@H]4[C@]5(C)CCC[C@@](C)(C(=O)O)[C@H]5CC[C@@]24C3)cc1`, in the experiment listed under Danio rerio [1], the Activity was >70%.

For the compound `Cc1ccc(S(=O)(=O)OC[C@@H]2C(=O)[C@@]3(C)CC[C@H]4[C@]5(C)CCC[C@@](C)(C(=O)O)[C@H]5CC[C@@]24C3)cc1`, the Activity in the experiment filed under Danio rerio [3], in the experiment filed under Danio rerio [6] and in the experiment filed under Danio rerio [1] was 60% each time.

With `C[C@]12CC[C@H]3[C@]4(C)CCC[C@@](C)(C(=O)O)[C@H]4CC[C@@]3(C1)[C@H](COC(=O)C1CCCCC1)C2=O`, in the experiment listed under Danio rerio [1], the outcome was inactive.

Consider `C[C@]12CC[C@H]3[C@]4(C)CCC[C@@](C)(N)[C@H]4CC[C@@]3(C1)[C@H](CO)[C@H]2O`, for which the outcome in the experiment listed under Danio rerio [1] was inactive.

On to `COc1cc(C(=O)OC[C@@H]2[C@@H](O)[C@@]3(C)CC[C@H]4[C@]5(C)CCC[C@@](C)(N)[C@H]5CC[C@@]24C3)cc(OC)c1OC`, for which, in the experiment listed under Danio rerio [1], the outcome was Active.

`C=C1C(=O)[C@@]2(C)CC[C@@H]3[C@]1(CC[C@H]1[C@@]3(C)CCC[C@@]1(C)C(=O)O)C2`: the Activity in the experiment listed under Danio rerio [3] stood at 50%; in the experiment listed under Danio rerio [6], 38%; in the experiment filed under Danio rerio [1], 26%.

For the compound `COc1cccc(C(=O)OC[C@@H]2C(=O)[C@@]3(C)CC[C@H]4[C@]5(C)CCC[C@@](C)(C(=O)O)[C@H]5CC[C@@]24C3)c1OC`, the Activity in the experiment listed under Danio rerio [1] is 70%.

Consider `Cc1ccc(S(=O)(=O)OC[C@@H]2[C@@H](O)[C@@]3(C)CC[C@H]4[C@]5(C)CCC[C@@](C)(C(=O)O)[C@H]5CC[C@@]24C3)cc1`, for which the Activity in the experiment filed under Danio rerio [3], in the experiment filed under Danio rerio [6] and in the experiment listed under Danio rerio [1] was 60% each time.

Regarding `C[C@]12CC[C@H]3[C@]4(C)CCC[C@@](C)(C(=O)O)[C@H]4CC[C@@]3(C1)[C@H](CO)[C@H]2O`, the Activity in the experiment filed under Danio rerio [3], in the experiment filed under Danio rerio [6] and in the experiment filed under Danio rerio [1] was 60% in each case.

As to `CC(=O)OC[C@@H]1[C@@H](O)[C@@]2(C)CC[C@H]3[C@]4(C)CCC[C@@](C)(C(=O)O)[C@H]4CC[C@@]13C2`, the outcome in the experiment listed under Danio rerio [1] was inactive.

As for `COc1cc(C(=O)OC[C@@H]2C(=O)[C@@]3(C)CC[C@H]4[C@]5(C)CCC[C@@](C)(C(=O)O)[C@H]5CC[C@@]24C3)cc(OC)c1OC`, the Activity result in the experiment filed under Danio rerio [2] is “Dose-Dependent Effect”; in the experiment filed under Danio rerio [3], 68%; in the experiment with Danio rerio [4], “Dose-Dependent Effect”; in the experiment filed under Danio rerio [5], “Dose-Dependent Effect”; in the experiment listed under Danio rerio [6], 68%; in the experiment filed under Danio rerio [1], 68%. Further, the Activity entry in the experiment listed under Danio rerio [7], in the experiment listed under Danio rerio [8] and in the experiment filed under Danio rerio [9] was “Dose-Dependent Effect” each time.

As to `COc1cccc(C(=O)OC[C@@H]2[C@@H](O)[C@@]3(C)CC[C@H]4[C@]5(C)CCC[C@@](C)(N)[C@H]5CC[C@@]24C3)c1OC`, the result in the experiment filed under Danio rerio [1] was Active.

For the compound `COc1ccc(COC(=O)[C@]2(C)CCC[C@@]3(C)[C@@H]4CC[C@@]5(C)C[C@]4(CC[C@@H]32)CC5=O)cc1`, the Activity in the experiment listed under Danio rerio [6] was found to be 60%.

With `COc1cc(C(=O)OC[C@@H]2C(=O)[C@@]3(C)CC[C@H]4[C@]5(C)CCC[C@@](C)(N)[C@H]5CC[C@@]24C3)cc(OC)c1OC`, the Activity entry in the experiment filed under Danio rerio [2] was “Dose-Dependent Effect”; with Danio rerio [4], “Dose-Dependent Effect”; in the experiment filed under Danio rerio [5] it was “Dose-Dependent Effect”; in the experiment filed under Danio rerio [1], 87%; in the experiment listed under Danio rerio [7] it was “Dose-Dependent Effect”; in the experiment filed under Danio rerio [8], “Dose-Dependent Effect”. The Activity result in the experiment filed under Danio rerio [9] is “Dose-Dependent Effect”.

With `C[C@@]12CC[C@@H]3[C@@](CC[C@H]4[C@@]3(C)CCC[C@@]4(C)C(=O)OCc3ccccc3)(CC1=O)C2`, the Activity in the experiment filed under Danio rerio [3] worked out at 60%.

Consider `COc1ccc(C(=O)OC[C@@H]2C(=O)[C@@]3(C)CC[C@H]4[C@]5(C)CCC[C@@](C)(C(=O)O)[C@H]5CC[C@@]24C3)cc1OC`, for which the result in the experiment filed under Danio rerio [1] was Active. Further, the Activity in the experiment listed under Danio rerio [1] (record 2) is recorded as >70%.

Turning to `C[C@@]12CC[C@@H]3[C@@](CC[C@H]4[C@@]3(C)CCC[C@@]4(C)N)(CC1=O)C2`, the Activity result in the experiment filed under Danio rerio [2] is “Dose-Dependent Effect”; in the experiment filed under Danio rerio [3] it was 85%; in the experiment on Danio rerio [4], “Dose-Dependent Effect”; in the experiment listed under Danio rerio [5], “Dose-Dependent Effect”; in the experiment filed under Danio rerio [7], “Dose-Dependent Effect”; in the experiment filed under Danio rerio [8] it was “Dose-Dependent Effect”. Moreover, the Activity entry in the experiment filed under Danio rerio [9] was “Dose-Dependent Effect”.
